Results published in ChEMBL document CHEMBL1833842, “1,3-Dihydro-2H-indol-2-ones derivatives: design, synthesis, in vitro antibacterial, antifungal and antitubercular study” (2011).
Values after ≈ are worked out from the molar mass of the structure shown.

What was measured:
[1] = system: Mycobacterium tuberculosis; assay: Antituberculosis activity against 5 x 10^4 bacilli per tube Mycobacterium tuberculosis H37Rv assessed as growth inhibition at 40 ug/mL incubated for 24 hrs measured after 28 days; assay type: functional; conditions: read-out: GI
In short: (§1)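 Conventional Lowenstein-Jensen method. Compound dilutions were made from a DMSO stock and added to liquid L-J medium, which was sterilized by inspissation. Tubes were incubated 24 h at 37 °C, then streaked with H37Rv (5 × 10⁴ bacilli per tube) harvested into 0.85% saline. Growth was checked at 12, 22 and 28 days at 37 °C against medium-only controls. MIC was the concentration giving no colonies or <20 colonies.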

[2] = system: Mycobacterium tuberculosis; assay: Antituberculosis activity against 5 x 10^4 inoculum per tube Mycobacterium tuberculosis H37Rv after 24 hrs by Lowenstein-Jensen method; assay type: functional; in short: as §1
[3] = system: Mycobacterium tuberculosis; assay: Antituberculosis activity against 5 x 10^4 inoculum per tube Mycobacterium tuberculosis H37Rv assessed as growth inhibition at 500 ug/mL incubated for 24 hrs measured after 28 days; assay type: functional; conditions: read-out: GI; in short: as §1
[4] = system: Aspergillus clavatus; assay: Antifungal activity against 10^8 CFU/mL Aspergillus clavatus MTCC 1323 by broth microdilution method; assay type: functional
In short: (§2)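 Fungal MTCC cultures came from IMTECH Chandigarh. Mueller-Hinton broth served as growth and dilution medium, with DMSO as diluent. Inoculum was set to 10⁸ CFU/mL by turbidity. Serial dilutions from a 2000 stock gave a primary screen at 500, 250 and 125, followed by a secondary dilution series for actives. MIC was the lowest concentration inhibiting growth.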

[5] = system: Bacillus subtilis; assay: Antibacterial activity against 10^8 CFU/mL Bacillus subtilis MTCC 441 by broth microdilution method; assay type: functional
In short: (§3)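 MTCC bacterial strains from IMTECH Chandigarh were grown in Mueller-Hinton broth, which was also used to dilute the compounds. Inoculum was turbidity-adjusted to 10⁸ CFU/mL, and DMSO served as diluent. Compounds from a 2000 stock were screened first at 500, 250 and 125; actives were retested in a second dilution series. Tubes were incubated overnight at 37 °C, and MIC was the lowest concentration with no visible growth. Clear tubes were subcultured overnight at 37 °C to tell bacteriostatic from bactericidal.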

[6] = system: Klebsiella pneumoniae; assay: Antibacterial activity against 10^8 CFU/mL Klebsiella pneumoniae MTCC 109 by broth microdilution method; assay type: functional; in short: as §3
[7] = system: Pseudomonas aeruginosa; assay: Antibacterial activity against 10^8 CFU/mL Pseudomonas aeruginosa MTCC 1688 by broth microdilution method; assay type: functional; in short: as §3
[8] = system: Salmonella typhi; assay: Antibacterial activity against 10^8 CFU/mL Salmonella typhi MTCC 98 by broth microdilution method; assay type: functional, Salmonella enterica subsp. enterica serovar Typhi; conditions: Salmonella enterica
In short: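 Broth microdilution in Mueller-Hinton broth with MTCC strains, inoculum adjusted by turbidity to 10⁸ CFU/mL. Compounds were diluted from DMSO. Primary screen used 500, 250 and 125 concentrations, and actives were serially diluted further. Tubes were incubated overnight at 37 °C. MIC was the lowest concentration with no visible growth. Clear tubes were subcultured overnight at 37 °C to judge bacteriostatic versus bactericidal.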

[9] = system: Escherichia coli; assay: Antibacterial activity against 10^8 CFU/mL Escherichia coli MTCC 443 by broth microdilution method; assay type: functional; in short: as §3
[10] = system: Aspergillus niger; assay: Antifungal activity against 10^8 CFU/mL Aspergillus niger MTCC 282 by broth microdilution method; assay type: functional; in short: as §2
[11] = system: Candida albicans; assay: Antifungal activity against 10^8 CFU/mL Candida albicans MTCC 227 by broth microdilution method; assay type: functional; in short: as §2
[12] = system: Staphylococcus aureus; assay: Antibacterial activity against 10^8 CFU/mL Staphylococcus aureus MTCC 96 by broth microdilution method; assay type: functional; in short: as §3
[13] = system: Streptococcus pyogenes; assay: Antibacterial activity against 10^8 CFU/mL Streptococcus pyogenes MTCC 442 by broth microdilution method; assay type: functional; in short: as §3
[14] = system: Mycobacterium tuberculosis; assay: Antituberculosis activity against 5 x 10^4 bacilli per tube Mycobacterium tuberculosis H37Rv assessed as growth inhibition at 1000 ug/mL incubated for 24 hrs measured after 28 days; assay type: functional; conditions: read-out: GI; in short: as §1
[15] = system: Mycobacterium tuberculosis; assay: Antituberculosis activity against 5 x 10^4 bacilli per tube Mycobacterium tuberculosis H37Rv assessed as growth inhibition at 62.5 ug/mL incubated for 24 hrs measured after 28 days; assay type: functional; conditions: read-out: GI; in short: as §1
[16] = system: Mycobacterium tuberculosis; assay: Antituberculosis activity against 5 x 10^4 bacilli per tube Mycobacterium tuberculosis H37Rv assessed as growth inhibition at 25 ug/mL incubated for 24 hrs measured after 28 days; assay type: functional; conditions: read-out: GI; in short: as §1

CO[C@H]1/C=C/O[C@@]2(C)Oc3c(C)c(O)c4c(O)c(c(/C=N/N5CCN(C)CC5)c(O)c4c3C2=O)NC(=O)/C(C)=C\C=C\[C@H](C)[C@H](O)[C@@H](C)[C@@H](O)[C@@H](C)[C@H](OC(C)=O)[C@@H]1C [RIFAMPIN]
inhibition of growth at 40 µg/mL [1]: 98% | MIC [2]: 40 µg/mL (≈ 48.6 µM)

CC1=C(c2nnc(/N=C3\C(=O)Nc4ccc(Br)cc43)s2)C(c2ccccc2)NC(=O)N1 (stereo not given)
inhibition of growth at 500 µg/mL [3]: 98% | MIC [4]: > 1000 µg/mL | MIC99 [5]: 100 µg/mL (≈ 202 µM) | MIC99 [6]: 200 µg/mL (≈ 404 µM) | MIC99 [7]: 250 µg/mL (≈ 505 µM) | MIC99 [8]: 250 µg/mL (≈ 505 µM) | MIC99 [9]: 250 µg/mL (≈ 505 µM) | MIC [2]: 500 µg/mL (≈ 1010 µM) | MIC [10]: 500 µg/mL (≈ 1010 µM) | MIC [11]: 500 µg/mL (≈ 1010 µM) | MIC99 [12]: 100 µg/mL (≈ 202 µM) | MIC99 [13]: 100 µg/mL (≈ 202 µM)

CC1=C(c2nnc(/N=C3\C(=O)Nc4ccc(I)cc43)s2)C(c2ccccc2)NC(=O)N1 (stereo not given)
MIC [4]: > 1000 µg/mL | MIC99 [5]: 250 µg/mL (≈ 461 µM) | MIC99 [6]: 250 µg/mL (≈ 461 µM) | MIC99 [7]: 250 µg/mL (≈ 461 µM) | MIC99 [8]: 250 µg/mL (≈ 461 µM) | MIC99 [9]: 250 µg/mL (≈ 461 µM) | MIC [2]: 1000 µg/mL (≈ 1840 µM) | inhibition of growth at 1000 µg/mL [14]: 98% | MIC [10]: > 1000 µg/mL | MIC [11]: > 1000 µg/mL | MIC99 [12]: 250 µg/mL (≈ 461 µM) | MIC99 [13]: 200 µg/mL (≈ 369 µM)

CC1=C(c2nnc(/N=C3\C(=O)Nc4ccc([N+](=O)[O-])cc43)s2)C(c2ccccc2)NC(=S)N1 (stereo not given)
MIC [4]: 250 µg/mL (≈ 524 µM) | MIC99 [5]: 100 µg/mL (≈ 209 µM) | MIC99 [6]: 100 µg/mL (≈ 209 µM) | MIC99 [7]: 100 µg/mL (≈ 209 µM) | MIC99 [8]: 100 µg/mL (≈ 209 µM) | MIC99 [9]: 62.5 µg/mL (≈ 131 µM) | MIC [2]: 62.5 µg/mL (≈ 131 µM) | inhibition of growth at 62.5 µg/mL [15]: 99% | MIC [10]: 100 µg/mL (≈ 209 µM) | MIC [11]: 250 µg/mL (≈ 524 µM) | MIC99 [12]: 100 µg/mL (≈ 209 µM) | MIC99 [13]: 200 µg/mL (≈ 419 µM)

CC1=C(c2nnc(/N=C3\C(=O)Nc4ccc(F)cc43)s2)C(c2ccccc2)NC(=S)N1 (stereo not given)
inhibition of growth at 25 µg/mL [16]: 99% | MIC [4]: 100 µg/mL (≈ 222 µM) | MIC99 [5]: 100 µg/mL (≈ 222 µM) | MIC99 [6]: 100 µg/mL (≈ 222 µM) | MIC99 [7]: 62.5 µg/mL (≈ 139 µM) | MIC99 [8]: 100 µg/mL (≈ 222 µM) | MIC99 [9]: 62.5 µg/mL (≈ 139 µM) | MIC [2]: 25 µg/mL (≈ 55.5 µM) | MIC [10]: 100 µg/mL (≈ 222 µM) | MIC [11]: 100 µg/mL (≈ 222 µM) | MIC99 [12]: 62.5 µg/mL (≈ 139 µM) | MIC99 [13]: 100 µg/mL (≈ 222 µM)
